Test results taken from ChEMBL document CHEMBL4823296, “NMR-Guided Design of Potent and Selective EphA4 Agonistic Ligands” (J Med Chem, 2021).
Converted amounts (≈) assume the structure as drawn. The source made the active and inactive calls. The rule behind the calls is not given here. Non-standard residues stand in square brackets, D forms with d. Residues, ends and D or L forms follow the SMILES beside them. *: point of attachment. Cyclohexanoyl(1S,3S-3-NH2) = N[C@H]1CCC[C@H](C(=O)*)C1; Trp(5-OH) = N[C@@H](Cc1c[nH]c2ccc(O)cc12)C(=O)O; NH(4-morpholinophenyl) = c1cc(N2CCOCC2)ccc1N*; Bip = N[C@@H](Cc1ccc(-c2ccccc2)cc1)C(=O)O; hArg = N=C(N)NCCCC[C@H](N)C(=O)O

What was measured:
Ephrin type-A receptor 2 = Ephrin type-A receptor 2 (Homo sapiens, UniProt P29317); test: Binding affinity to N-terminal His tagged EphA2 LBD (27 to 200 residues) (unknown origin) expressed in Origami (DE3) cells by isothermal titration calorimetry
Ephrin type-A receptor 2, sequence (P29317 whole entry, the tested form may be a part): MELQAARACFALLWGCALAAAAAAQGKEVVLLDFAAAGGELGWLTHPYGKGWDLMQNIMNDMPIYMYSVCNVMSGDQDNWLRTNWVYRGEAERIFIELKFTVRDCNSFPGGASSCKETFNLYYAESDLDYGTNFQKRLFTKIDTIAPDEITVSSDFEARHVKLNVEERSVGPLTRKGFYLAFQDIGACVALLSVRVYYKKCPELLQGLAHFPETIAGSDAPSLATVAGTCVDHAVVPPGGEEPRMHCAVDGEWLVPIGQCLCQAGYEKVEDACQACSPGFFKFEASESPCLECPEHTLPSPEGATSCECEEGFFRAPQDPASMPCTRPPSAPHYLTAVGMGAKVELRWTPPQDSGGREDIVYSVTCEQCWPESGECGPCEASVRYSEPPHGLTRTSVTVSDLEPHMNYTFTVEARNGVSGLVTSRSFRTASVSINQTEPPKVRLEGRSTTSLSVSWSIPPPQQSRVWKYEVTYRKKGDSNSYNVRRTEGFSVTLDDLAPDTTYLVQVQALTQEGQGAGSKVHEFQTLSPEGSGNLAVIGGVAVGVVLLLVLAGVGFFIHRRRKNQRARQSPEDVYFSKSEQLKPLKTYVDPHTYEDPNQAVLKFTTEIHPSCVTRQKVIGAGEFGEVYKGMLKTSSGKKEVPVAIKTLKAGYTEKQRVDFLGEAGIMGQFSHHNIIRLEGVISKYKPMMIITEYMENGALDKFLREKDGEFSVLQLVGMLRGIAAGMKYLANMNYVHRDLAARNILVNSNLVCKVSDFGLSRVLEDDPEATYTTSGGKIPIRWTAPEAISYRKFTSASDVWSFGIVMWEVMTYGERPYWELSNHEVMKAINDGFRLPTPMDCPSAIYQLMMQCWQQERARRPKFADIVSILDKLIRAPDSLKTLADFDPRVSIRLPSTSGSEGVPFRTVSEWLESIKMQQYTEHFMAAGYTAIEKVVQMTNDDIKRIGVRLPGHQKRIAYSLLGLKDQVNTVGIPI

Neuron [1] = test: Cytoprotective activity against patient derived induced astrocyte-mediated B6-Cg-Tg(Hlxb9-GFP)1Tmj/J (Hb9-GFP) mouse motor neuron death at 100 uM measured after 3 days by imaging method; assay type: functional, tissue-based; details: time 3.0 day
Outline: (§1)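 Patient fibroblast-derived NPCs differentiated 5 days into induced astrocytes (DMEM, 10% FBS, 0.2% N2), seeded 10,000 per well; 24 h later GFP+ (HB9 promoter) motor neurons sorted from mouse embryoid bodies added at 10,000 per well together with compound. Imaged up to 3 days; neurons with neurites >50 μm counted alive, normalized to healthy-control survival; at least 2 independent experiments.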

[2] = Aqueous solubility of compound; assay type: physicochemical; details: buffer
[3] = target: Ephrin type-A receptor 4 (Mus musculus) (UniProt Q03137); test: Agonist activity at EphA4 in B6-Cg-Tg(Hlxb9-GFP)1Tmj/J (Hb9-GFP) mouse spinal cord motor neurons assessed as induction of growth cone collapse at 1 to 10 uM by rhodamine-coupled phalloidin dye based inverted fluorescent microscopic method; details: filed as agonist, dose 1-10 µM
Ephrin type-A receptor 4 (Mus musculus), sequence (Q03137 whole entry): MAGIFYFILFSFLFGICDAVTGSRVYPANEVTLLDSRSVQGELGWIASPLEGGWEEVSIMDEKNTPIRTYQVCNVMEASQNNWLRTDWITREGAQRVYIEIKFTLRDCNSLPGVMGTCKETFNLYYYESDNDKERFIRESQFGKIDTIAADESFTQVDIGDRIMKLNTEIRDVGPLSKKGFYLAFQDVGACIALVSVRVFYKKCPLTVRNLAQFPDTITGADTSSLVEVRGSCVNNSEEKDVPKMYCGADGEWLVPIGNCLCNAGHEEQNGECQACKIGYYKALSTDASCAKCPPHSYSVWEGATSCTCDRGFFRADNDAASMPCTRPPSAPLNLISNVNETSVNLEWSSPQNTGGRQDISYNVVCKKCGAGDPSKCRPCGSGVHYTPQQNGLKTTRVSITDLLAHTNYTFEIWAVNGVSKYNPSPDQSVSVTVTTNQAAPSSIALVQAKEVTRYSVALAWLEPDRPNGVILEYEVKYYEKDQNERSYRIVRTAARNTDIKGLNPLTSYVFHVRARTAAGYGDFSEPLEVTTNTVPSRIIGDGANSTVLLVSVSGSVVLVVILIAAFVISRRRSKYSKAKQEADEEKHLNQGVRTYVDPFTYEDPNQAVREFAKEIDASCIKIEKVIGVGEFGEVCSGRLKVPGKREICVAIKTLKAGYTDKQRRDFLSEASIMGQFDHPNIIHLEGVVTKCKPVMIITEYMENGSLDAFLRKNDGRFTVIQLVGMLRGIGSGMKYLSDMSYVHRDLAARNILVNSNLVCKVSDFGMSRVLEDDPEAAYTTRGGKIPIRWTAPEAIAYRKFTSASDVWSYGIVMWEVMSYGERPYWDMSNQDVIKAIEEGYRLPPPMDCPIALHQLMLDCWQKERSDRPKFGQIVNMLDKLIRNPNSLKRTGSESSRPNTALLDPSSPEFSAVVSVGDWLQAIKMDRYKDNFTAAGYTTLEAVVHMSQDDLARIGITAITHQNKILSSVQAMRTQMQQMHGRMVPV
Outline: (§2)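 Primary Hb9-GFP mouse spinal cord motor neurons at 2 DIV treated as in receptor activation assay (30 min, 37°C), 1 or 10 μM, alone or with pre-clustered ephrinA1-Fc (2 μg/mL); 0.1% DMSO negative control. Fixed in 2% paraformaldehyde, F-actin stained with rhodamine-phalloidin, ChAT immunolabelled; 20× fluorescence imaging, percent collapsed growth cones, 100 images per group; SEM, n=4–6 coverslips.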

Ephrin type-A receptor 4 [4] = target: T1, Ephrin type-A receptor 4 (Homo sapiens, UniProt P54764); test: Binding affinity to N-terminal His tagged EphA4 LBD (unknown origin) (29 to 209 residues) expressed in Rosetta-Gami B(DE3) cells by isothermal titration calorimetry
T1 sequence (P54764 whole entry, the tested form may be a part): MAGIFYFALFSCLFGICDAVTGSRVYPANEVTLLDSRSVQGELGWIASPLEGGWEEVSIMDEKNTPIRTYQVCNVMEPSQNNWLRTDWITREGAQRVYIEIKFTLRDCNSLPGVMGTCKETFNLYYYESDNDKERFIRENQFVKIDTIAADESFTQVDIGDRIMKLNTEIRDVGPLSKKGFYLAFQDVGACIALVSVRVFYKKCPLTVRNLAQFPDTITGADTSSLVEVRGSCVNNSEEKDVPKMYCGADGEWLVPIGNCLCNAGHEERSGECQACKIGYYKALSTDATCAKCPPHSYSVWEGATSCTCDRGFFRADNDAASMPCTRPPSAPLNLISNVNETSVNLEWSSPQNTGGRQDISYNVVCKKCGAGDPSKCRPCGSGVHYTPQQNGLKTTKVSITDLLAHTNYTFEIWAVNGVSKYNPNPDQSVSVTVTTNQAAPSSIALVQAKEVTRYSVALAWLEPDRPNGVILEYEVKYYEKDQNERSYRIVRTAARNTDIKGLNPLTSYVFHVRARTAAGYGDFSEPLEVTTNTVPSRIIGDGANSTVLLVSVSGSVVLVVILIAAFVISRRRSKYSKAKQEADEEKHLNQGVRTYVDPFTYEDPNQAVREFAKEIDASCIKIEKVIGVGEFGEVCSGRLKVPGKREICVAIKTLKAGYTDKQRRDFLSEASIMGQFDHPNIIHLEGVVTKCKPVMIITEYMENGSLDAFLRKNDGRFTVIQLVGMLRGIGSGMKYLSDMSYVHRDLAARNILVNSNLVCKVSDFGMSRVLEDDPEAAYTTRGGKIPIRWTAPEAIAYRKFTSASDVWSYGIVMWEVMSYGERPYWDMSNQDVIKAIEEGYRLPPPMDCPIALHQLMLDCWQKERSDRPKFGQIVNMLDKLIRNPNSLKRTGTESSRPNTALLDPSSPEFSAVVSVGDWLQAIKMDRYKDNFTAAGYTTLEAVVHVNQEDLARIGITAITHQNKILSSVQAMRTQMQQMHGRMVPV

Ephrin type-A receptor 4 [5] = target: T1, Ephrin type-A receptor 4; test: Displacement of EphrinA5 from N-terminal His tagged EphA4 LBD (unknown origin) (29 to 209 residues) expressed in Rosetta-Gami B(DE3) cells by 2D-[13C-1H] HSQC NMR spectroscopy; assay type: cell-based; details: filed as agonist
Neuron [6] = test: Cytoprotective activity against patient derived induced astrocyte-mediated B6-Cg-Tg(Hlxb9-GFP)1Tmj/J (Hb9-GFP) mouse motor neuron death at 10 uM measured after 3 days by imaging method; assay type: functional, tissue-based; details: time 3.0 day; outline: as §1
[7] = target: Ephrin type-A receptor 4 (Mus musculus) (UniProt Q03137); test: Agonist activity at EphA4 in B6-Cg-Tg(Hlxb9-GFP)1Tmj/J (Hb9-GFP) mouse primary spinal cord motor neuron cells assessed as protein phosphorylation at […] residues at 1 to 10 uM incubated for 30 mins by Western blotting analysis; details: filed as agonist, dose 1-10 µM
Outline: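 Hb9-GFP mouse motor neurons from P0–2 spinal cords (papain/DNase I dissociation, OptiPrep purification), plated on poly-D-lysine/laminin in Neurobasal/B27, then 5% horse serum plus CNTF; at 2 DIV treated 30 min at 37°C, 5% CO2/10% O2, at 1 or 10 μM; 0.1% DMSO, pre-clustered Fc and ephrinA1-Fc (2 μg/mL) controls. Lysates immunoprecipitated with anti-EphA4, blotted for phosphotyrosine, reprobed for EphA4; pEphA4/total EphA4 band density ratio; SEM, each experiment repeated 3 times.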

[8] = target: Ephrin type-A receptor 4 (Mus musculus) (UniProt Q03137); test: Agonist activity at EphA4 in B6-Cg-Tg(Hlxb9-GFP)1Tmj/J (Hb9-GFP) mouse spinal cord motor neurons assessed as induction of growth cone collapse at 1 to 10 uM in presence of ephrin A1-Fc by rhodamine-coupled phalloidin dye based inverted fluorescent microscopic method; details: filed as agonist, dose 1-10 µM; outline: as §2

## COc1ccc2[nH]cc(CCNC(=O)[C@H](Cc3ccncc3)NC(=O)[C@H](Cc3ccc(Cl)cc3)NC(=O)[C@H](Cc3c[nH]c4ccc(O)cc34)NC(=O)CCCN)c2c1
Ephrin type-A receptor 2
  Kd: Not Active
Neuron [1]
  Activity: Active
[2]; read-out: solubility
  solubility: 100 µM (≈ 80.7 µg/mL)

## N=C(N)NCCCC[C@H](NC(=O)[C@H](Cc1ccc(-c2ccccc2)cc1)NC(=O)[C@H](Cc1c[nH]c2ccc(O)cc12)NC(=O)[C@H]1CCC[C@H](N)C1)C(=O)NCC(=O)Nc1ccc(N2CCOCC2)cc1 ({Cyclohexanoyl(1S,3S-3-NH2)}-[Trp(5-OH)][Bip][hArg]G-{NH(4-morpholinophenyl)})
[3]
  Activity: Active
Ephrin type-A receptor 4 [4]
  Kd: 113 nM
Ephrin type-A receptor 4 [5]
  Activity: Active
Neuron [6]
  Activity: Active
[7]
  Activity: Active
[8]
  Activity: Active
[2]
  solubility: > 50000 µM
